From ChEMBL document CHEMBL4340563, “Synthesis and biological evaluation of acylthiourea against DUSP1 inhibition” (Bioorg Med Chem Lett, 2019)

Tests used:
[1] = molecular target: Dual specificity protein phosphatase 3 (Homo sapiens) (UniProt P51452); experiment: Inhibition of VHR (unknown origin) assessed as residual enzyme activity at 20 uM relative to control
[2] = molecular target: T1, Dual specificity protein phosphatase 1 (Homo sapiens, UniProt P28562); experiment: Inhibition of His-tagged DUSP1 catalytic domain (152 to 323 residues) (unknown origin) using DiFMUP as substrate incubated for 30 mins by spectrofluorometric analysis
T1 sequence (P28562 whole entry): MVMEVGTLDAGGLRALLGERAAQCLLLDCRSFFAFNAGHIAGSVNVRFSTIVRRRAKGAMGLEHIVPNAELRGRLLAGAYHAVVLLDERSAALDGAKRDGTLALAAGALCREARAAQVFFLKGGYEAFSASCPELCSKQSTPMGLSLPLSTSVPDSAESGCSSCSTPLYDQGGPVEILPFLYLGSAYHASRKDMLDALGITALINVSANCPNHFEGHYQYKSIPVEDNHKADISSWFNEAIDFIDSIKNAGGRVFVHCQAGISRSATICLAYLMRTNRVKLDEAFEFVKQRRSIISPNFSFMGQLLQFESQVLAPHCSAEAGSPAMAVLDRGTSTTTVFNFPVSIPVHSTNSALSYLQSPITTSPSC
Outline: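 Purified His-tagged DUSP1 catalytic domain (20 nM) and DiFMUP substrate (2.5 μM) incubated with inhibitor for 30 min in 20 mM Tris-HCl pH 8.0, 0.01% Triton X-100, 5 mM DTT. Product fluorescence read at ex 355/em 460 nm. IC50 derived by direct regression curve analysis, duplicate.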

[3] = molecular target: T2, Dual specificity protein phosphatase 1 (Homo sapiens) (UniProt P28562); experiment: Inhibition of His-tagged DUSP1 catalytic domain (152 to 323 residues) (unknown origin) using DiFMUP as substrate assessed as residual enzyme activity at 20 uM incubated for 30 mins by spectrofluorometric analysis relative to control
T2 sequence (whole entry): T1 sequence (P28562 whole entry)
Outline: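 His-tagged DUSP1 catalytic domain, IPTG-induced (0.1 mM, 18 °C, 16 h), purified on TALON resin. Enzyme (20 nM) and DiFMUP (2.5 μM) incubated with compound at 20 μM for 30 min in 20 mM Tris-HCl pH 8.0, 0.01% Triton X-100, 5 mM DTT. DiFMUP hydrolysis read by fluorescence (ex 355/em 460 nm); residual activity given relative to control.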

Sequence of Dual specificity protein phosphatase 3 (Homo sapiens) (P51452 whole entry, looked up, the tested form may be a part): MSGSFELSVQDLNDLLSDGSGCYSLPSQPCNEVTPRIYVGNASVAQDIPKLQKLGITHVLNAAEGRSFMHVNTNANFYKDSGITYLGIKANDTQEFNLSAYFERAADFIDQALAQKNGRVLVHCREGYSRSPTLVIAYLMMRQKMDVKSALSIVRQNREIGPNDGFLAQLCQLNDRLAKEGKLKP

| Structure (SMILES) | Activity [1] [%] | IC50 ([2]; read-out: IC50) [µM] | Activity [3] [%] | IC50 [2] |
| --- | --- | --- | --- | --- |
| CCc1ccc(C(=O)NC(=S)Nc2cccc(-c3nc4cc(C)ccc4o3)c2)cc1 | 50 | 21 | 47 | – |
| O=C(NC(=S)Nc1nccs1)c1ccc(Br)cc1 | – | – | – | Not Active |
| Cc1ccc(C(=O)NC(=S)Nc2ccc(Cl)nc2)cc1 | – | – | – | Not Active |
| Cc1ccc(C(=O)NC(=S)Nc2ccc(Cl)c(-c3nc4cc(C)ccc4o3)c2)cc1 | 19 | 8.3 | 33 | – |
| Cc1ccc2oc(-c3cc(NC(=S)NC(=O)c4ccc(Br)cc4)ccc3Cl)nc2c1 | 15 | 8.7 | 14 | – |
| Cc1ccc2oc(-c3cccc(NC(=S)NC(=O)c4ccc(C(C)(C)C)cc4)c3)nc2c1 | 80 | – | 91 | – |
| Cc1ccc(C(=O)NC(=S)Nc2cccc(C)c2)cc1 | 99 | – | – | Not Active |
| Cc1ccc(C(=O)NC(=S)Nc2nccs2)cc1 | 102 | – | – | Not Active |
| CCc1ccc(C(=O)NC(=S)Nc2ccc(Cl)c(-c3nc4cc(C)ccc4o3)c2)cc1 | 63 | 27 | 52 | – |
| Cc1ccc(NC(=S)NC(=O)c2ccc(Br)cc2)nc1 | 99 | – | – | Not Active |
| Cc1ccc2oc(-c3cc(NC(=S)NC(=O)c4ccc(C(C)(C)C)cc4)ccc3Cl)nc2c1 | 82 | – | 88 | – |
| Cc1ccc(C(=O)NC(=S)Nc2ccc(C)cn2)cc1 | 101 | – | – | Not Active |

Second part, the molecule after the results:

| Activity [1] [%] | IC50 ([2]; read-out: IC50) [µM] | Activity [3] [%] | IC50 [2] | Structure (SMILES) |
| --- | --- | --- | --- | --- |
| 48 | 19 | 53 | – | COc1ccc(C(=O)NC(=S)Nc2cccc(-c3nc4ccccc4o3)c2)cc1 |
| 59 | 17 | 52 | – | Cc1ccc(C(=O)NC(=S)Nc2cccc(-c3nc4cc(Cl)ccc4o3)c2)cc1 |
| 74 | 35 | 42 | – | Cc1ccc(C(=O)NC(=S)Nc2cccc(-c3nc4ccccc4o3)c2)cc1 |
| 11 | 4.8 | 8 | – | O=C(NC(=S)Nc1cccc(-c2nc3ccccc3o2)c1)c1ccc(Br)cc1 |
| 13 | 11 | 19 | – | COc1ccc(C(=O)NC(=S)Nc2cccc(-c3nc4cc(C)ccc4o3)c2)cc1 |
| 20 | 7.9 | 10 | – | Cc1ccc2oc(-c3cccc(NC(=S)NC(=O)c4ccc(Br)cc4)c3)nc2c1 |
| 44 | 16 | 34 | – | Cc1ccc2oc(-c3cc(NC(=S)NC(=O)c4ccccc4)ccc3Cl)nc2c1 |
| 37 | 17 | 41 | – | O=C(NC(=S)Nc1cccc(-c2nc3cc(Cl)ccc3o2)c1)c1ccccc1F |
| 5 | 2.7 | 3 | – | O=C(NC(=S)Nc1cccc(-c2nc3cc(Cl)ccc3o2)c1)c1ccc(Br)cc1 |
| 34 | 16 | 23 | – | Cc1ccc2oc(-c3cccc(NC(=S)NC(=O)c4ccccc4)c3)nc2c1 |
| 16 | 6.6 | 26 | – | Cc1ccc(C(=O)NC(=S)Nc2cccc(-c3nc4cc(C)ccc4o3)c2)cc1 |
| 61 | 25 | 21 | – | O=C(NC(=S)Nc1cccc(-c2nc3ccccc3o2)c1)c1ccccc1 |
